Results published in ChEMBL document CHEMBL1770090, “Synthesis, antimicrobial, antioxidant, anti-hemolytic and cytotoxic evaluation of new imidazole-based heterocycles” (Eur J Med Chem, 2011).
≈ marks a conversion by molar mass, not a printed value.

Key:
Priestia megaterium = assay: Antimicrobial activity against Bacillus megaterium ATCC 9885 after 24 hrs by agar well diffusion method; assay type: functional
Outline: (§1)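 Agar well diffusion. Inocula of 100 µL: bacteria 1 × 10^8 CFU/mL on nutrient agar, yeast 1 × 10^6 CFU/mL on Sabouraud dextrose agar, fungi 1 × 10^4 spore/mL on potato dextrose agar. 10 mm wells received 100 µL of compound at 100 mg/mL in DMSO. Bacteria incubated 24 h at 37 °C, fungi 48 h at 28 °C. Controls were DMSO, ciprofloxacin 50 µg/mL and ketoconazole 50 µg/mL. Inhibition zone diameter in mm, scored N.A. to ++++, average of triplicates.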

Aspergillus niger = assay: Antimicrobial activity against Aspergillus niger after 48 hrs by agar well diffusion method; assay type: functional; outline: as §1
[1] = Cytotoxicity against mouse EAC cells assessed as cell viability using trypan blue staining after 2 hrs by hemocytometer analysis; assay type: functional, cell-based; conditions: Ehrlich
Staphylococcus aureus [2] = assay: Antimicrobial activity against Staphylococcus aureus ATCC 29213 after 24 hrs by agar well diffusion method; assay type: functional; outline: as §1
Bacillus subtilis [3] = assay: Antimicrobial activity against Bacillus subtilis ATCC 6633 after 24 hrs by agar well diffusion method; assay type: functional; outline: as §1
Klebsiella pneumoniae = assay: Antimicrobial activity against Klebsiella pneumoniae ATCC 13883 after 24 hrs by agar well diffusion method; assay type: functional; outline: as §1
[4] = Antioxidant activity assessed as ABTS radical scavenging activity at 2 mM; assay type: functional
Outline: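 ABTS (60 µM, 2 mL) was oxidized with MnO2 (25 mg/mL, 3 mL) in 0.1 M phosphate buffer pH 7, then centrifuged and filtered, with A734 adjusted to about 0.5. 50 µL of 2 mM compound in MeOH/phosphate buffer (1:1) was added. Colour loss expressed as % inhibition. L-ascorbic acid was the standard; blank and negative controls used MeOH/buffer.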

Candida albicans = assay: Antimicrobial activity against Candida albicans NRRL Y-477 after 48 hrs by agar well diffusion method; assay type: functional; outline: as §1
[5] = Antioxidant activity in rat erythrocytes assessed as inhibition of peroxyl radicals-induced hemolysis at 2 mM after 2 hrs; assay type: functional; conditions: Erythrocyte, read-out: INH
Outline: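 Rat blood from cardiac puncture, heparinized. Erythrocytes were washed three times in 0.15 M NaCl. A 10% suspension in PBS pH 7.4 was mixed with an equal volume of 200 mM AAPH in PBS containing sample, then shaken at 37 °C for 2 h. Mixture diluted with 8 volumes of PBS and centrifuged; supernatant A540 compared with a water-lysed sample for complete hemolysis. L-ascorbic acid was the positive control. Mean ± SD.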

Pseudomonas aeruginosa = assay: Antimicrobial activity against Pseudomonas aeruginosa ATCC 27953 after 24 hrs by agar well diffusion method; assay type: functional; outline: as §1
Escherichia coli = assay: Antimicrobial activity against Escherichia coli ATCC 25922 after 24 hrs by agar well diffusion method; assay type: functional; outline: as §1
Bacillus subtilis [6] = assay: Antimicrobial activity against Bacillus subtilis ATCC 6633 after 24 hrs by two fold serial dilution technique; assay type: functional; conditions: ATCC 6633, 24 h
Outline: (§2)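 Tested only compounds giving inhibition zones ≥ 16 mm, by two-fold serial dilution in nutrient broth. Final concentrations were […], 175, 87.5, 43.8 and 21.9 µg/mL. Each 5 mL tube received 0.1 mL inoculum of about 1 × 10^8 CFU/mL and was incubated 24 h at 37 °C. MIC was the lowest concentration with no growth.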

Staphylococcus aureus [7] = assay: Antimicrobial activity against Staphylococcus aureus ATCC 29213 after 24 hrs by two fold serial dilution technique; assay type: functional; conditions: ATCC 29213, 24 h; outline: as §2

SMILES	diameter of the inhibition zone (DIZ) (Priestia megaterium)	diameter of the inhibition zone (DIZ) (Aspergillus niger)	IC50 [1]	diameter of the inhibition zone (DIZ) (Staphylococcus aureus [2])	diameter of the inhibition zone (DIZ) (Bacillus subtilis [3])	diameter of the inhibition zone (DIZ) (Klebsiella pneumoniae)	inhibition [4]	diameter of the inhibition zone (DIZ) (Candida albicans)	percent hemolysis at 2000 µM [5]	diameter of the inhibition zone (DIZ) (Pseudomonas aeruginosa)	diameter of the inhibition zone (DIZ) (Escherichia coli)	MIC (Bacillus subtilis [6])	MIC (Staphylococcus aureus [7])
CC1=NC(=N/N=C(\C)c2nc(-c3ccccc3)[nH]c2C)/S/C1=N\Nc1ccc(Cl)cc1	<=4 mm	<=4 mm	20.2 µg/mL (≈ 45 µM)	<=4 mm	<=4 mm	<=4 mm	40.7%	<=4 mm	1.7%	<=4 mm	<=4 mm	–	–
C/C(=N/NC(=O)c1cc2ccc(O)cc2oc1=N)c1nc(-c2ccccc2)[nH]c1C	<=4 mm	<=4 mm	150 µg/mL (≈ 375 µM)	<=4 mm	<=4 mm	<=4 mm	4.56%	<=4 mm	5.55%	<=4 mm	<=4 mm	–	–
C/C(=N\N=C1\NC(=O)/C(=C/c2ccc(F)cc2)S1)c1nc(-c2ccccc2)[nH]c1C	<=4 mm	<=4 mm	14.5 µg/mL (≈ 34.6 µM)	<=4 mm	<=4 mm	<=4 mm	79.2%	<=4 mm	1.4%	<=4 mm	<=4 mm	–	–
C/C(=N\N=C1\N=C(c2cc3ccccc3oc2=O)CS1)c1nc(-c2ccccc2)[nH]c1C	<=4 mm	<=4 mm	125 µg/mL (≈ 283 µM)	<=4 mm	<=4 mm	<=4 mm	61.6%	<=4 mm	2.5%	<=4 mm	<=4 mm	–	–
C/C(=N\N=C1\N=C2N=c3ccccc3=NC2S1)c1nc(-c2ccccc2)[nH]c1C (stereo not drawn)	<=4 mm	<=4 mm	4.25 µg/mL (≈ 10.6 µM)	<=4 mm	<=4 mm	<=4 mm	37.4%	<=4 mm	1.1%	<=4 mm	<=4 mm	–	–
C/C(=N\NC(N)=S)c1nc(-c2ccccc2)[nH]c1C	10 mm	<=4 mm	4.18 µg/mL (≈ 15.3 µM)	5 mm	16 mm	10 mm	60.2%	<=4 mm	2.45%	<=4 mm	<=4 mm	87.5 µg/mL (≈ 320 µM)	–
C/C(=N\N=C1\N=C(c2ccccc2)CS1)c1nc(-c2ccccc2)[nH]c1C	<=4 mm	<=4 mm	19.5 µg/mL (≈ 52.2 µM)	16 mm	16 mm	10 mm	79.3%	<=4 mm	2.75%	10 mm	10 mm	43.8 µg/mL (≈ 117 µM)	29.1 µg/mL (≈ 77.9 µM)
C/C(=N\N=C1\N=C(c2cc3ccccc3o2)CS1)c1nc(-c2ccccc2)[nH]c1C	<=4 mm	<=4 mm	21.5 µg/mL (≈ 52 µM)	<=4 mm	<=4 mm	<=4 mm	39.9%	<=4 mm	1.9%	<=4 mm	<=4 mm	–	–
C/C(=N\NC(=O)/C(C#N)=C\c1cn(-c2ccccc2)nc1-c1cccs1)c1nc(-c2ccccc2)[nH]c1C	<=4 mm	<=4 mm	125 µg/mL (≈ 242 µM)	<=4 mm	<=4 mm	<=4 mm	34.6%	<=4 mm	5.55%	<=4 mm	<=4 mm	–	–
C/C(=N\N=C1\NC(=O)/C(=C/c2cn(-c3ccccc3)nc2-c2cccs2)S1)c1nc(-c2ccccc2)[nH]c1C	<=4 mm	<=4 mm	8.25 µg/mL (≈ 15 µM)	<=4 mm	<=4 mm	<=4 mm	76.2%	<=4 mm	3.45%	<=4 mm	<=4 mm	–	–
